Measured values reported in ChEMBL document CHEMBL3352197, “Design, synthesis, in silico and in vitro studies of novel 4-methylthiazole-5-carboxylic acid derivatives as potent anti-cancer agents” (Bioorg Med Chem Lett, 2014).

Tests used:
MDA-MB-231 [1] = experiment: Cytotoxicity against human MDA-MB-231 cells assessed as optical density after 24 hrs by MTT assay (Rvb =2.43 +/- 0.05 nm); type: functional
Method in brief: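 Exponentially growing MDA-MB-231 cells were resuspended in medium with 10% FBS, washed with PBS, and treated in fresh medium for 24 h. MTT (5 mg/mL stock in PBS) was then added for 4 h at 37 °C. Formazan was dissolved in DMSO and optical density read at 570 nm.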

MDA-MB-231 [2] = experiment: Cytotoxicity against human MDA-MB-231 cells assessed as cell viability at 10 ug/ml after 24 to 48 hrs by trypan blue exclusion assay (reference value: 87.54 +/- 2.11%); type: functional; settings: read-out: Activity
Method in brief: (§1)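 MDA-MB-231 cells (DMEM, 10% FBS, 2 mM glutamine, 37 °C, 5% CO2) seeded at 2 x 10^5/well and grown 24 h. Compound in fresh medium with 0.1% DMSO (solvent control) for 24–48 h at 37 °C. Floating plus trypsinized adherent cells mixed 1:1 with 0.4% trypan blue and counted by haemocytometer. % viable = (total − dead)/total × 100. Mean SE, n = 3.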

[3] = Lipophilicity, log P of the compound; type: physicochemical; settings: octanol/water
MDA-MB-231 [4] = experiment: Cytotoxicity against human MDA-MB-231 cells assessed as cell viability at 100 ug/ml after 24 to 48 hrs by trypan blue exclusion assay (reference value: 86.21 +/- 1.80%); type: functional; settings: read-out: Activity; method in brief: as §1

| Structure (SMILES) | OD (MDA-MB-231 [1]) | viability at 10 µg/mL (MDA-MB-231 [2]) [%] | logP [3] | viability at 100 µg/mL (MDA-MB-231 [4]) [%] |
| --- | --- | --- | --- | --- |
| Cc1nc(-c2ccc(OCC(C)C)c(C#N)c2)sc1C(=O)NCc1ccccc1 | 1.89 | 73.6 | 2.2 | 63.5 |
| Cc1nc(-c2ccc(OCC(C)C)c(C#N)c2)sc1C(=O)NCc1ccccc1F | 1.27 | 58.3 | 2.9 | 43.2 |
| Cc1nc(-c2ccc(OCC(C)C)c(C#N)c2)sc1C(=O)NCc1cccc(F)c1 | 1.44 | 64.3 | 2.86 | 54.3 |
| Cc1nc(-c2ccc(OCC(C)C)c(C#N)c2)sc1C(=O)NCc1ccc(F)cc1 | 0.33 | 21.8 | 2.86 | 13.1 |
| Cc1nc(-c2ccc(OCC(C)C)c(C#N)c2)sc1C(=O)Nc1ccccc1 | 1.31 | 62.7 | 4.57 | 50.7 |
| Cc1nc(-c2ccc(OCC(C)C)c(C#N)c2)sc1C(=O)N1CCC(c2noc3cc(F)ccc23)CC1 | 1.65 | 64.6 | 2.7 | 56.3 |
| COC(=O)c1sc(-c2ccc(OCC(C)C)c(C#N)c2)nc1C | 2.27 | 76.7 | 1.63 | 67.6 |
| Cc1nc(-c2ccc(OCC(C)C)c(C#N)c2)sc1C(=O)n1ccc(N)nc1=O | 0.79 | 40.9 | 1.59 | 29.2 |
| Cc1nc(-c2ccc(OCC(C)C)c(C#N)c2)sc1C(=O)n1cc(F)c(N)nc1=O | 2.11 | 74.6 | 0.94 | 66.4 |
| Cc1nc(-c2ccc(OCC(C)C)cc2)sc1C(=O)O | 1.73 | 71.2 | 3.08 | 59.3 |
| Cc1nc(-c2ccc(OCC(C)C)c(C#N)c2)sc1C(=O)OCC(C)C | 1.16 | 44.2 | 0 | 36.2 |
| Cc1ccc(-c2cc(C(F)(F)F)nn2-c2ccc(S(N)(=O)=O)cc2)cc1 [CELECOXIB] | 0.27 | 17.3 | – | 11.4 |
| Cc1nc(-c2ccc(OCC(C)C)c(C#N)c2)sc1C(=O)O [FEBUXOSTAT] | 0.56 | 38.3 | 1.35 | 27.7 |
